Assay results gathered from unrelated publications.
Compare with care: the assays were run in different laboratories.
JAK3: Tyrosine-protein kinase JAK3 (JAK3, Homo sapiens, UniProt P52333)
JAK3 JH1: Tyrosine-protein kinase JAK3, JH1 (JAK3, Homo sapiens, UniProt P52333)

With CC/C(=N\NC(=O)NCc1cccc(O)c1)c1ccc(O)c(C)c1O the inhibition was 3% (JAK3; enzyme activity; inhibitor; 0.1 µM).
With O=C(Nc1cnn(-c2csc(C(=O)NC3COC3)c2)c1)Nc1c(F)cccc1Cl the remaining activity was 98.7% (JAK3; enzyme activity; inhibitor; 5 µM).
With CSc1nc(C)c(-c2ccnc(Nc3ccc(N4CCOCC4)cc3)c2)[nH]1 the inhibition was 65.5% (JAK3; enzyme activity; inhibitor; 10 µM).
The remaining signal of O=C1NC(=O)c2cc(Nc3ccc(F)cc3)c(Nc3ccc(F)cc3)cc21 is reported as 93.9% (JAK3; cell-free assay; 0.5 µM).
The inhibition of COc1cc2ncnc(Nc3ccc(Oc4ccccc4)cc3C)c2cc1OC is reported as -6% (JAK3; enzyme activity; inhibitor; 1 µM).
The remaining activity of Cc1ccc(C(=O)Nc2ccc(CN3CCN(C)CC3)c(C(F)(F)F)c2)cc1C#Cc1cnc2cccnn12 is reported as 14% (JAK3; enzyme activity; inhibitor; 23.5 nM).
CCCS(=O)(=O)Nc1ccc(F)c(C(=O)c2c[nH]c3ncc(-c4ccc(Cl)cc4)cc23)c1F has an inhibition of less than 10% (JAK3; enzyme activity; inhibitor; 1 µM).
CCOc1cc(-c2nncn2C)ccc1Nc1ncc2cc(C)nc(NCC(C)(C)C)c2n1 has an inhibition of less than 15% (JAK3; enzyme activity; inhibitor; FRET; 1 µM).
With CN(C)CC#Cc1ccc(OCCCc2sc(N3CCc4cccc(C(=O)Nc5nc6ccccc6s5)c4C3)nc2C(=O)O)c(F)c1 the remaining binding was 58% (JAK3 JH1; cell-free assay; competition with immobilised ligand; 1 µM).
For Cc1ccc(Nc2nccc(N(C)c3ccc4c(C)n(C)nc4c3)n2)cc1S(N)(=O)=O, the inhibition was 77% (JAK3; enzyme activity; inhibitor; 10 µM).
With CCc1ccccc1C(=O)Nc1n[nH]c2c(C)c(F)c(C3C(C#N)=C(C)N(C)C(C)=C3C#N)cc12 the remaining binding was 79% (JAK3 JH1; cell-free assay; competition with immobilised ligand; 1 µM).
The inhibition of CS(=O)(=O)Nc1cccc(-c2csc(NC(=O)CSc3nc4nccnc4c(=O)n3CCc3ccccc3)n2)c1 is reported as 1% (JAK3; enzyme activity; inhibitor; 10 µM).
With Cc1ccc(C(=O)NCc2ccsc2)cc1C#Cc1cn(C(C)C)c2ncnc(N)c12 the activity vs control was 74% (JAK3; enzyme activity; inhibitor; 1 µM).
The remaining binding of O=C(NCCCC1CCCCC1)c1ccc(CNC(=O)c2cnn(-c3ccccc3)c2C(F)(F)F)cc1 is reported as 100% (JAK3 JH1; cell-free assay; competition with immobilised ligand; 0.1 µM).
The remaining signal of CN(c1nccc(-c2cnn3ncccc23)n1)C1CC1 is reported as 100% (JAK3 JH1; cell-free assay; 1 µM).
For Cn1nc(C(=O)NCc2ccc(C(=O)O)cc2)cc1-c1ccc2[nH]ccc2c1, the remaining binding was 65% (JAK3 JH1; cell-free assay; competition with immobilised ligand; 0.1 µM).
Oc1ccc(-c2nc(-c3ccncc3)c(-c3ccc(F)cc3)[nH]2)cc1 has a remaining signal of 95.8% (JAK3; cell-free assay; 0.5 µM).
With c1cnn2ncc(-c3ccnc(N4CCC45COC5)n3)c2c1 the remaining signal was 68% (JAK3 JH1; cell-free assay; 1 µM).
For CC1=C(C#N)[C@@H](c2ccc3[nH]nc(C)c3c2)C(C#N)=C(c2ccc(Cl)cc2)N1, the remaining binding was 100% (JAK3 JH1; cell-free assay; competition with immobilised ligand; 1 µM).
